Assay results taken from PMC8364871 (Clinical cancer research : an official journal of the …, 2021).

Tests used:
[1] = system: MCL cell lines; assay: Activity in MCL cell lines; format: cell-based, human
[2] = biological target: T1, SOX11-DNA interaction (Homo sapiens, UniProt P35716); assay: Fluorescence anisotropy; format: biochemical; settings: 20 μM of compound
T1 sequence (P35716 49-117 limits assumed): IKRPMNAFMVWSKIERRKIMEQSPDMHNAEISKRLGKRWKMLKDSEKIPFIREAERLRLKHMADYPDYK
Method in brief: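 Fluorescence anisotropy read at fluorescein excitation/emission wavelengths to follow SOX11–DNA binding in the presence of test compound. Unlabeled DNA served as the competitive positive control. Read-out: percent inhibition of DNA binding.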

[3] = system: pBTK in JeKo-1, Z-138, Mino and JVM-2; assay: PhosphoFlow pBTK-Y223, all four MCL cell lines; format: cell-based, human; settings: 24 hours; 1 μM and 10 μM Ibrutinib (Figure 5B)
[4] = system: MCL patients; settings: cited from earlier work; for duration of response: MCL patients
[5] = system: DNA (topoisomerase I relaxation of supercoiled plasmid DNA); assay: Topoisomerase-based DNA unwinding assay; format: biochemical; settings: 20 μM
[6] = system: SOX11 DBD; settings: cited from earlier work
[7] = biological target: T2, (His)6-SOX11-DBD (Homo sapiens, UniProt P35716); assay: Surface plasmon resonance binding to immobilized SOX11-DBD; settings: 25 °C
T2 sequence (P35716 49-117 limits assumed): T1 sequence (P35716 49-117 limits assumed)

Structure (SMILES): Cc1cc2nc3c(=O)[nH]c(=O)nc-3n(C[C@H](O)[C@H](O)[C@H](O)COP(=O)(O)OP(=O)(O)OC[C@H]3O[C@@H](n4cnc5c(N)ncnc54)[C@H](O)[C@@H]3O)c2cc1C [Flavitan]
- activity in MCL cell lines [1]: inactivity in MCL cell lines
- inhibition of DNA binding [2]: > 50%

Structure (SMILES): C=CC(=O)N1CCC[C@@H](n2nc(-c3ccc(Oc4ccccc4)cc3)c3c(N)ncnc32)C1 [Ibrutinib]
- pBTK level in all four cell lines [3]: reduced pBTK level in all four cell lines
- duration of response [4]: 17.5 months
- overall response rate ([4]; relapsed MCL patients): 60%
- direct DNA binding / interference with DNA unwinding activity of topoisomerase I [5]: do not directly bind DNA

Structure (SMILES): O=C(O)c1c(O)cccc1CCc1ccc2ccccc2c1 [Sm4]
- concentration inhibiting SOX11 DBD [6]: sub-millimolar concentrations
- binding affinity to SOX11-DBD (SPR) [7]: displayed expected affinities

Structure (SMILES): CC1(C)CCC(CN2CCN(c3ccc(C(=O)NS(=O)(=O)c4ccc(NCC5CCOCC5)c([N+](=O)[O-])c4)c(Oc4cnc5[nH]ccc5c4)c3)CC2)=C(c2ccc(Cl)cc2)C1 [Venetoclax]
- duration of response [4]: 14 months
